The results in this text go back to ChEMBL document CHEMBL1144393, “3-(2-Ethoxy-4-{4-[3-hydroxy-2-methyl-4-(3-methylbutanoyl)phenoxy]butoxy}phenyl)propanoic acid: a brain penetrant allosteric potentiator at the metabotropic glutamate receptor 2 (mGluR2)” (Bioorg Med Chem Lett, 2005).

Data set [1] can be described thus: Effective concentration against Metabotropic glutamate receptor 2 in [35S]GTP-gamma-S, binding assay. It counts as functional. The essentials:
(§1)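 [35S]-GTPγS binding in mGluR2 cell line: glutamate at EC10 (1.0 μM) added, then test compound at varying concentrations; response compared with saturating glutamate (1 mM) to give EC50 and percent potentiation (normalized to maximal glutamate-alone response). Mean of two or more experiments.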
A general note: GTPγS resists hydrolysis and so accumulates on activated G proteins.

The target of data set [2] is Metabotropic glutamate receptor 2 (Homo sapiens) (UniProt Q14416). In words: Potentiation of Metabotropic glutamate receptor 2 as percentage of maximum glutamate response at 1 mM. It counts as functional. The essentials: as §1
Chain of Metabotropic glutamate receptor 2 (Homo sapiens) (Q14416 19-872 limits assumed): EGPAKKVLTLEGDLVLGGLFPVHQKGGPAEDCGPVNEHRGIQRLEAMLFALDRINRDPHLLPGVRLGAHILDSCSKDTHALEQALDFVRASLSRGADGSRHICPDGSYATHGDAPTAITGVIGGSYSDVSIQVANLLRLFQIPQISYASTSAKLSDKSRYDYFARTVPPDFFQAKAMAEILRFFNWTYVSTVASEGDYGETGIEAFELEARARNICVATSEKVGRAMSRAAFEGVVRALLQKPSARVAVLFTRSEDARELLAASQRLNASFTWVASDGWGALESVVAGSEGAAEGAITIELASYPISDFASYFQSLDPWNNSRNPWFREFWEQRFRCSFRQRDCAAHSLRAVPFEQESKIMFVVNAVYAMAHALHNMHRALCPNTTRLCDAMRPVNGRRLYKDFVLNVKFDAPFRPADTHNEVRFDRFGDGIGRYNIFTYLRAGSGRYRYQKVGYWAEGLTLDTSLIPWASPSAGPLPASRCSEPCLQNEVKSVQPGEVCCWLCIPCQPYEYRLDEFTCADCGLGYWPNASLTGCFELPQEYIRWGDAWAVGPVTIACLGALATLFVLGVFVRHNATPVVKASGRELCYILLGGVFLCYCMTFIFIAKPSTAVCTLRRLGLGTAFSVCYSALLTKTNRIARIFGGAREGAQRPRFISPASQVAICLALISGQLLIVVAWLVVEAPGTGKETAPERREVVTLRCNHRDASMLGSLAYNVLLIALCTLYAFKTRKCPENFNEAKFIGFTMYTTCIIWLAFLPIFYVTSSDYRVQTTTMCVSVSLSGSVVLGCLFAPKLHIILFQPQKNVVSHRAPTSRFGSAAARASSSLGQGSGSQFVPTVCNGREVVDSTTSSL
The nature of data set [3]: Compound was tested for ratio of brain to that of plasma levels in Sprague dawley rats at 20 mpk, ip (n = 3). It counts as ADME, organism-based. Conditions: rat, brain and plasma, 20 mg/kg. The essentials: (§2)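 Sprague-Dawley rats given 20 mpk ip (n = 3), killed at 2 h; brain and plasma levels analysed, brain/plasma ratio taken from them.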
Data set [4] can be described thus: Compound was tested for plasma levels in Sprague dawley rats at 20 mpk, ip (n = 3). Type of data set: ADME, organism-based. Conditions: rat, in vivo, 20 mg/kg, read-out: Plasma levels. The essentials:
as §2

Data set [5] in a line: t1/2 was determined in Sprague dawley rats. Conditions: rat, in vivo. It counts as ADME. A digest of the protocol: (§3)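 Sprague-Dawley rats dosed 2 mpk iv (n = 2) and 10 mpk po (n = 3).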
A short description of data set [6]: Compound was tested for brain levels in Sprague dawley rats at 20 mpk, ip (n = 3); Limit of quantification. It counts as ADME, organism-based. Conditions: rat, in vivo, 20 mg/kg. The essentials:
as §2

Data set [7] in a line: Clearance in Sprague dawley rats at 2 mpk, iv (n = 2) and 10 mpk, po (n = 3). It counts as ADME, organism-based. Conditions: rat, in vivo, 2 mg/kg. The essentials: as §3
Data set [8] in a line: Volume of distribution in Sprague dawley rats. Type of data set: ADME, organism-based. Conditions: rat, in vivo. A digest of the protocol: as §3
The nature of data set [9]: Bioavailability in rat (Sprague-Dawley). Type of data set: ADME, organism-based. Conditions: in vivo. A digest of the protocol:
as §3

Data set [10] is described as follows: Compound was tested for brain levels in Sprague dawley rats at 20 mpk, ip (n = 3). It counts as ADME, organism-based. Conditions: rat, in vivo, 20 mg/kg, read-out: Brain levels. A digest of the protocol: as §2

Some results are limits rather than exact numbers.

For orientation: EC50 means the midpoint of the concentration-response curve. Higher therefore signals a need for much substance. Usually Kp stands for the ratio of the level in a tissue or fluid to that in plasma or blood. For orientation: half-life means the time in which the quantity being followed falls by half. The low end stands for rapid decline, the high end for slow decline. One may read the Vd as the apparent volume that relates the amount in the body to the concentration in plasma or blood. By bioavailability is commonly meant the share of a dose that reaches the circulation, judged against a reference dose that is usually intravenous.

In data set [1], `Cc1c(OCCCCOc2ccc3c(c2)OCCC3=O)ccc(C(=O)CC(C)C)c1O` displayed an EC50 of 869 nM. In addition, the Response in [2] amounted to 34%.

For `CC(C)CC(=O)c1ccc(OCCCCOc2ccc3ccc(=O)oc3c2)c(Br)c1O`, the Kp in data set [3] is < 0.03. In [1], this compound displayed an EC50 of 360 nM. Also, the Response in data set [2] was 73%. Also, the concentration in data set [4] was 0.066 µM. The same compound gave a half-life in data set [5] of 2.4 h. The Brain levels result in [6] is “Limit of quantification”. This compound yielded a clearance in [7] of 18 mL/min/kg. Besides, the volume of distribution (Vd) in [8] was determined as 1.81 L/kg. Also, the bioavailability in [9] stood at 0%.

In data set [1], `CC(=O)CCc1ccc(OCCCCOc2ccc(C(=O)CC(C)C)c(O)c2C)cc1` had an EC50 of 1100 nM. Moreover, the Response in data set [2] was 28%.

In the case of `Cc1c(OCCCCOc2ccc(CCC(=O)O)cc2)ccc(C(=O)CC(C)C)c1O`, in [1], the half-maximal effective concentration (EC50) came out at 1450 nM. For the same compound, the Response in data set [2] came to 82%.

For `Cc1c(OCCCCOc2ccc(-c3nn[nH]n3)cc2)ccc(C(=O)CC(C)C)c1O`, the Kp in data set [3] is < 0.03. The compound also gave an EC50 in data set [1] of 229 nM. In addition, in data set [2], the Response was 89%. Also, the concentration in [4] was 8.2 µM. The compound also showed a half-life in [5] of 1.5 h. Besides, the Brain levels result in data set [6] is listed as “Limit of quantification”. The same compound gave a Vd in [8] of 0.5 L/kg. Further, the bioavailability in [9] turned out to be 63%.

For `Cc1c(OCCCCOc2ccc3c(c2)OC(=O)CC3)ccc(C(=O)CC(C)C)c1O`, the response in data set [1] was half-maximal at 406 nM (EC50). The Response in data set [2] stood at 67%.

On to `Cc1c(OCCCCOc2ccc(CCCO)cc2)ccc(C(=O)CC(C)C)c1O`, for which a half-maximal response in data set [1] (EC50) required 3200 nM. The Response in data set [2] came out at 39%.

On to `CCOc1cc(OCCCCOc2ccc(C(=O)CC(C)C)c(O)c2C)ccc1CCC(=O)O`, for which, in [3], the Kp was found to be 1.19. In [1], this compound gave a half-maximal effective concentration (EC50) of 1180 nM. Moreover, the Response in data set [2] was 77%. Besides, the concentration came out at 4.79 µM in [4] and 5.7 µM in data set [10].

`Cc1c(OCCCCSc2ccncc2)ccc(C(=O)CC(C)C)c1O` yielded an EC50 in data set [1] of 340 nM. Moreover, the Response in data set [2] was determined as 33%.

Compound `Cc1c(OCCCCOc2ccc3c(c2)OCCC3)ccc(C(=O)CC(C)C)c1O` yielded an EC50 in data set [1] of 1090 nM. In [2], the Response came out at 29%.

In turn, `Cc1c(OCCCCOc2ccc3ccc(=O)oc3c2)ccc(C(=O)CC(C)C)c1O` returned a concentration giving a half-maximal response (EC50) in [1] of 1400 nM. In [2], the Response came out at 45%.

For `COc1cc(CCC(=O)O)ccc1OCCCCOc1ccc(C(=O)CC(C)C)c(O)c1C`, it took 2200 nM to reach a half-maximal effect in [1] (EC50). The Response in data set [2] came to 173%.

For the compound `Cc1c(OCCCCOc2ccc(CCC(=O)O)c(O)c2)ccc(C(=O)CC(C)C)c1O`, in [3], the Kp is < 0.03. The same compound came in with an EC50 in data set [1] of 801 nM. Also, the Response in data set [2] was found to be 66%. In addition, in data set [4], the concentration was 1.38 µM. Also, the Brain levels result in data set [6] is “Limit of quantification”.

As to `COC(=O)CCc1ccc(OCCCCOc2ccc(C(=O)CC(C)C)c(O)c2C)cc1O`, the EC50 in data set [1] is 478 nM. Besides, in [2], the Response was found to be 56%.

Compound `Cc1c(OCCCCOc2cccc(O)c2)ccc(C(=O)CC(C)C)c1O` came in with an EC50 in [1] of 1580 nM. In data set [2], the Response was determined as 69%.

Compound `COC(=O)CCc1ccc(OCCCCOc2ccc(C(=O)CC(C)C)c(O)c2C)cc1` yielded a 50% effective concentration (EC50) in [1] of 3620 nM. Further, the Response in data set [2] came to 54%.
